Results on 16 compounds are retold here after ChEMBL document CHEMBL1139307, “1-Naphthyl and 4-indolyl arylalkylamines as selective monoamine reuptake inhibitors” (Bioorg Med Chem Lett, 2009).

Experiment [1] concerns the target Transporter (Rattus norvegicus, UniProt Q63380). As to the kind of experiment: Displacement of [3H]nisoxetine from Sprague-dawley rat NET by liquid scintillation spectrophotometry.
In experiment [2] the target is Sodium-dependent dopamine transporter (Rattus norvegicus, UniProt P23977). As to the kind of experiment: Displacement of [125I]RTI55 from DAT in Sprague-dawley rat striatum by liquid scintillation spectrophotometry. Summed up:
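Membranes from tissue homogenized in 10 vol of 0.32 M sucrose/10 mM sodium phosphate buffer, pH 7.4, and spun three times at 48,000g for 10 min. Cold-Tris filtration used BSA-presoaked GF/B filters, with WF-23 defining non-specific binding.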

For experiment [3], the target named is Sodium-dependent serotonin transporter (Rattus norvegicus, UniProt P31652). The experiment in a line: Displacement of [3H]citalopram from SERT in Sprague-dawley rat frontal cortex by liquid scintillation spectrophotometry. The experiment is classed as tissue-based. For orientation: Loss of bound radioactivity is the signal in a displacement assay; it reports binding, not function.
Sodium-dependent serotonin transporter, sequence (P31652 whole entry): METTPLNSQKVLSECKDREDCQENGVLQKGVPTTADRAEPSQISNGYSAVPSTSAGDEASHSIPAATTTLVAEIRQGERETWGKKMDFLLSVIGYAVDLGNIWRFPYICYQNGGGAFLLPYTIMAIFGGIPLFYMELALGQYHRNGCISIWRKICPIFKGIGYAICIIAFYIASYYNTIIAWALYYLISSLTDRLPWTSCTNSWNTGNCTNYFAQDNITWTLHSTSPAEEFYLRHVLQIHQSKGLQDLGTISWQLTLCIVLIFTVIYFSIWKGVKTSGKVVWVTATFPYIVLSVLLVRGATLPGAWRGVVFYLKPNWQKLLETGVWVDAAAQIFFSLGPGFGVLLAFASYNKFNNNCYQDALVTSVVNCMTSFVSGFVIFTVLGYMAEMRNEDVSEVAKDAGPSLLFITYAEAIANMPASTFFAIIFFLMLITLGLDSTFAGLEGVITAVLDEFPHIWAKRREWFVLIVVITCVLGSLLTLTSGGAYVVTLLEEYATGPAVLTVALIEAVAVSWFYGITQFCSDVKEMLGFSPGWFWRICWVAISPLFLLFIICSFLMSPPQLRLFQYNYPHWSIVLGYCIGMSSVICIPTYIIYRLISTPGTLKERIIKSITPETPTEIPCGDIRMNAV

Each structure is given as a SMILES string. Some results are limits rather than exact numbers.

Transporter, sequence (Q63380 whole entry): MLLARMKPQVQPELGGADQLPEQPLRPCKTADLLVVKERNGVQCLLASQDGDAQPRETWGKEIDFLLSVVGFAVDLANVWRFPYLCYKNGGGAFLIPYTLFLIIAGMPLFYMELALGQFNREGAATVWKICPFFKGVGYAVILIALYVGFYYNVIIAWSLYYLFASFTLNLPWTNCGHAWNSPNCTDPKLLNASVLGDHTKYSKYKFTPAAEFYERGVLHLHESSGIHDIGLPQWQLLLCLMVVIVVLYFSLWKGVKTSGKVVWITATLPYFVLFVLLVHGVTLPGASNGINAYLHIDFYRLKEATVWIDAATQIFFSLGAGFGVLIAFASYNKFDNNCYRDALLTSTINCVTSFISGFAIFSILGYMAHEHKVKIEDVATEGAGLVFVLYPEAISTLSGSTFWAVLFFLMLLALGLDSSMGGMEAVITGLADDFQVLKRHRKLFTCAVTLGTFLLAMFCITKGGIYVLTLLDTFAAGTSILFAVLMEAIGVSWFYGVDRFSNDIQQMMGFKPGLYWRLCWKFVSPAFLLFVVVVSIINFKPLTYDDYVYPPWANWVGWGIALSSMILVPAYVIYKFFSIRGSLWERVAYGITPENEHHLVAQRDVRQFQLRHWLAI
Sodium-dependent dopamine transporter, sequence (P23977 whole entry): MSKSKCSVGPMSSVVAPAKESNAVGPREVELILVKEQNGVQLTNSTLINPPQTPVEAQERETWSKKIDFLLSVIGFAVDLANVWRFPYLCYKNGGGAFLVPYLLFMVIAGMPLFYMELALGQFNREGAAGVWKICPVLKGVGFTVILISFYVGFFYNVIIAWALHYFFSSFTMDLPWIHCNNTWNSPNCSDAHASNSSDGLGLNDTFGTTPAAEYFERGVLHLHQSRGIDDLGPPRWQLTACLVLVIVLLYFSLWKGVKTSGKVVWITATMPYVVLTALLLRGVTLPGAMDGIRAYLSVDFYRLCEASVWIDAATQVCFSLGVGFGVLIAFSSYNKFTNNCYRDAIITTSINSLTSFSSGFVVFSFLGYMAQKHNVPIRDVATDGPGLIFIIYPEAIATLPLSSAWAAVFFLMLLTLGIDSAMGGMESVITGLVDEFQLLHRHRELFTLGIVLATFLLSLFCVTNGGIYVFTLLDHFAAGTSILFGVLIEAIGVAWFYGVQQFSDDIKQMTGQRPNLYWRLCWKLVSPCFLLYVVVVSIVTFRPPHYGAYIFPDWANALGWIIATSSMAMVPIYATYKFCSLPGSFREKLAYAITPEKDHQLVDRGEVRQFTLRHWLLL

Take `CNCC[C@@H](c1ccc(Cl)c(Cl)c1)c1cccc2ccccc12`: the Ki (usually the dissociation constant of the complex between target and ligand, obtained from inhibition or displacement) in experiment [1] was 1630 nM; in experiment [3], 86 nM. Moreover, in experiment [2], the half-inhibitory concentration (IC50) (commonly the concentration at which inhibition is half-maximal) came to 35.8 nM.

Regarding `CNCC[C@H](c1cccs1)c1cccc2ccccc12`, the Ki in experiment [1] came out at 52.1 nM; in experiment [3] it was 30.2 nM. This compound displayed an IC50 in experiment [2] of 309 nM.

As for `CNCC[C@@H](c1ccc(Cl)c(Cl)c1)c1cccc2[nH]ccc12`, the Ki in experiment [1] was determined as 35.4 nM; in experiment [3], 3.63 nM. The compound also gave an IC50 in experiment [2] of 14.9 nM.

Regarding `CNCCC[C@H](c1cccs1)c1cccc2ccccc12`, the Ki came out at 7.9 nM in experiment [1] and 39.7 nM in experiment [3]. This compound registered an IC50 in experiment [2] of 466 nM.

Turning to `CNCC[C@@H](c1cccs1)c1cccc2[nH]ccc12`, the Ki worked out at 102 nM in experiment [1] and 166 nM in experiment [3].

For the compound `CNCCC[C@@H](c1ccc(Cl)c(Cl)c1)c1cccc2[nH]ccc12`, the Ki in experiment [1] came out at 360 nM; in experiment [3], 2.72 nM. The IC50 in experiment [2] amounted to 14.3 nM.

As for `CNCCC[C@H](c1ccc(Cl)c(Cl)c1)c1cccc2[nH]ccc12`, the Ki in experiment [1] is 4840 nM; in experiment [3], 0.82 nM. The IC50 in experiment [2] came out at 3.8 nM.

Consider `CNCCC[C@@H](c1cccs1)c1cccc2[nH]ccc12`, for which the values for the Ki in experiment [1] and in experiment [3] were 79.7 nM and 271 nM, respectively. In experiment [2], this compound gave an IC50 of 957 nM.

For `CNCC[C@H](c1ccc(Cl)c(Cl)c1)c1cccc2ccccc12`, the Ki in experiment [1] came to 1640 nM; in experiment [3], 5.3 nM. Moreover, the IC50 in experiment [2] was determined as 9.7 nM.

On to `CNCCC[C@@H](c1ccc(Cl)c(Cl)c1)c1cccc2ccccc12`, for which the Ki is greater than 10000 nM in experiment [1] and 49.9 nM in experiment [3]. In experiment [2], this compound showed an IC50 of 209 nM.

`CNCCC[C@H](c1ccc(Cl)c(Cl)c1)c1cccc2ccccc12`: the Ki came out at 2480 nM in experiment [1] and 4.1 nM in experiment [3]. Moreover, the IC50 in experiment [2] amounted to 61.2 nM.

With `CNCC[C@H](c1cccs1)c1cccc2[nH]ccc12`, the figures for the Ki in experiment [1] and in experiment [3] were 13.8 nM and 31.9 nM, respectively.

In the case of `CNCC[C@H](c1ccc(Cl)c(Cl)c1)c1cccc2[nH]ccc12`, the Ki stood at 95 nM in experiment [1] and 1.68 nM in experiment [3]. Besides, the IC50 in experiment [2] was 7.21 nM.

Take `CNCC[C@@H](c1cccs1)c1cccc2ccccc12`: the Ki in experiment [1] turned out to be 139 nM; in experiment [3] it was 12.1 nM. The compound further came in with an IC50 in experiment [2] of 230 nM.

On to `CNCCC[C@@H](c1cccs1)c1cccc2ccccc12`, for which the Ki in experiment [1] came out at 109 nM; in experiment [3] it was 9.5 nM. Also, the IC50 in experiment [2] stood at 405 nM.

Take `CNCCC[C@H](c1cccs1)c1cccc2[nH]ccc12`: the Ki is 9 nM in experiment [1] and 72.9 nM in experiment [3]. Moreover, the IC50 in experiment [2] stood at 318 nM.
